Assay results reported in ChEMBL document CHEMBL1143721, “Bioactive polyketides from Peperomia duclouxii” (J Nat Prod, 2007).
In brackets after ≈: the same amount, converted by molar mass.

Experiments:
WI-38 VA13 = assay: Growth inhibition of VA13 cells; format: functional, cell-based; conditions: Homo sapiens
How it was run: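 VA-13 malignant lung tumor cells kept in RITC 80-7 medium with 10% FBS and 80 µg/mL kanamycin. Growth inhibition measured, IC50 taken as the concentration giving 50% growth inhibition, reported in µg/mL.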

HepG2 = assay: Growth inhibition of HepG2 cells; format: functional, cell-based; conditions: Homo sapiens
How it was run: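 HepG2 cells kept in D-MEM with 10% FBS and 80 µg/mL kanamycin. Growth inhibition measured, IC50 taken as the concentration giving 50% growth inhibition, reported in µg/mL.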

WI-38 = assay: Growth inhibition of WI38 cells; format: functional, cell-based; conditions: Homo sapiens
A549 [1] = assay: Inhibition of IL-1-alpha-stimulated ICAM1 expression in human A549 cells; format: functional, cell-based
How it was run: (§1)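 A549 human lung carcinoma cells grown in RPMI 1640 with heat-inactivated 10% FBS, penicillin G and streptomycin. ICAM-1 induced with recombinant IL-1α or TNF-α. Cell-surface ICAM-1 detected with mouse anti-human ICAM-1 antibody C167 and peroxidase-conjugated goat anti-mouse IgG. Viability checked in parallel by MTT assay.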

A549 [2] = assay: Inhibition of TNF-alpha-stimulated ICAM1 expression in human A549 cells; format: functional, cell-based; how it was run: as §1
MDR [3] = assay: Effect on calcein accumulation in MDR 2780AD cells at 25 ug/mL relative to control; format: functional, Homo sapiens
How it was run: (§2)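 Multidrug-resistant human ovarian cancer 2780AD (AD10) cells grown in RPMI-1640 with 10% FBS and 80 µg/mL kanamycin. Cells are exposed to test agent at 0.25, 2.5 and 25 µg/mL. Calcein formed from calcein AM by endogenous esterase is read as fluorescence per well, mean of triplicates. Results are given as % of untreated control, or relative to verapamil at the same concentration.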

MDR [4] = assay: Effect on calcein accumulation in MDR 2780AD cells at 2.5 ug/mL relative to control; format: functional, Homo sapiens; how it was run: as §2
MDR [5] = assay: Effect on calcein accumulation in MDR 2780AD cells at 0.25 ug/mL relative to control; format: functional, Homo sapiens; how it was run: as §2
MDR [6] = assay: Effect on calcein accumulation in MDR 2780AD cells at 0.25 ug/mL relative to verapamil; format: functional, Homo sapiens; how it was run: as §2
MDR [7] = assay: Effect on calcein accumulation in MDR 2780AD cells at 25 ug/mL relative to verapamil; format: functional, Homo sapiens; how it was run: as §2
MDR [8] = assay: Effect on calcein accumulation in MDR 2780AD cells at 2.5 ug/mL relative to verapamil; format: functional, Homo sapiens; how it was run: as §2

IC50 (HepG2) [µg/mL] | IC50 (A549 [1]) [µg/mL] | IC50 (A549 [2]) [µg/mL] | SMILES | IC50 (WI-38 VA13) [µg/mL] | IC50 (WI-38) [µg/mL] | also measured
> 20 |  |  | COc1cc(/C=C/C(=O)NCCc2ccc(O)c(OC)c2)ccc1O | > 20 | > 20 | 
 | 43.3 (≈ 97.4 µM) | 27.2 (≈ 61.2 µM) | O=C(CCCCCCCCCCCCc1ccc2c(c1)OCO2)C1=C(O)CCC(O)C1=O (stereo not given) |  |  | 
18.2 (≈ 39.9 µM) | 65.2 (≈ 143 µM) | 48.8 (≈ 107 µM) | O=C1CCCC2=C1[C@H](O)C[C@H](CCCCCCCCCCCCc1ccc3c(c1)OCO3)O2 | > 20 | > 20 | 
 |  |  | COc1ccc(CCN(C)CCCC(C#N)(c2ccc(OC)c(OC)c2)C(C)C)cc1OC (stereo not given) |  |  | Activity (MDR [3]): 138%; Activity (MDR [4]): 114%; Activity (MDR [5]): 114%
0.41 (≈ 0.754 µM) |  |  | COc1cccc2c1C(=O)c1c(O)c3c(c(O)c1C2=O)C[C@@](O)(C(=O)CO)C[C@@H]3O[C@H]1C[C@H](N)[C@H](O)[C@H](C)O1 [DOXORUBICIN] | 0.39 (≈ 0.718 µM) |  | 
> 20 |  |  | CC1(C)C[C@H](O)C[C@@]2(C)OC(=O)C=C12 [LOLIOLIDE] | > 20 | > 20 | 
> 20 |  |  | COc1cc(/C=C/C(=O)NCCc2ccc(O)c(O)c2)ccc1O [N-TRANS-FERULOYLDOPAMINE] | > 20 | > 20 | 
9.2 (≈ 23 µM) | 36.8 (≈ 91.9 µM) | 22.9 (≈ 57.2 µM) | O=C(CCCCCCCCCCCCc1ccccc1)C1=C(O)CCC(O)C1=O (stereo not given) [OLEIFERINONE] | 5.8 (≈ 14.5 µM) | 9.6 (≈ 24 µM) | 
0.69 (≈ 0.808 µM) |  |  | CC(=O)O[C@H]1C(=O)[C@@]2(C)[C@H]([C@H](OC(=O)c3ccccc3)[C@]3(O)C[C@H](OC(=O)[C@H](O)[C@@H](NC(=O)c4ccccc4)c4ccccc4)C(C)=C1C3(C)C)[C@]1(OC(C)=O)CO[C@@H]1C[C@@H]2O [PACLITAXEL] |  | 0.05 (≈ 0.0586 µM) | 
> 20 |  |  | CC(C)CNC(=O)/C=C/CCCCc1ccc2c(c1)OCO2 [PIPERCALLOSIDINE] | > 20 | > 20 | 
 |  |  | C=C(C)[C@@H]1CCC(=C)[C@H](O)CCC(=C)[C@@H](O)C1 [SINUGIBBERODIOL] |  |  | Activity (MDR [6]): 100%; Activity (MDR [3]): 160%; Activity (MDR [4]): 137%; Activity (MDR [5]): 113%; Activity (MDR [7]): 116%; Activity (MDR [8]): 120%
7.4 (≈ 15.7 µM) | 51.4 (≈ 109 µM) | 33.5 (≈ 70.9 µM) | O=C(CCCCCCCCCCCCCCc1ccc2c(c1)OCO2)C1=C(O)CCC(O)C1=O (stereo not given) [SURINONE A] | 4.4 (≈ 9.31 µM) | 8.6 (≈ 18.2 µM) | 
> 20 |  |  | COc1cc(/C=C/C(=O)NCCc2ccc(O)cc2)cc(OC)c1O [TRANS-N-SINAPOYLTYRAMINE] | > 20 | > 20 | 
